Measured values from ChEMBL document CHEMBL1146754, “Estrogen receptor ligands. Part 4: The SAR of the syn-dihydrobenzoxathiin SERAMs” (Bioorg Med Chem Lett, 2004).

Experiments:
Estrogen receptor [1] = biological target: T1, Estrogen receptor (Homo sapiens, UniProt P03372)
T1 sequence (P03372 whole entry): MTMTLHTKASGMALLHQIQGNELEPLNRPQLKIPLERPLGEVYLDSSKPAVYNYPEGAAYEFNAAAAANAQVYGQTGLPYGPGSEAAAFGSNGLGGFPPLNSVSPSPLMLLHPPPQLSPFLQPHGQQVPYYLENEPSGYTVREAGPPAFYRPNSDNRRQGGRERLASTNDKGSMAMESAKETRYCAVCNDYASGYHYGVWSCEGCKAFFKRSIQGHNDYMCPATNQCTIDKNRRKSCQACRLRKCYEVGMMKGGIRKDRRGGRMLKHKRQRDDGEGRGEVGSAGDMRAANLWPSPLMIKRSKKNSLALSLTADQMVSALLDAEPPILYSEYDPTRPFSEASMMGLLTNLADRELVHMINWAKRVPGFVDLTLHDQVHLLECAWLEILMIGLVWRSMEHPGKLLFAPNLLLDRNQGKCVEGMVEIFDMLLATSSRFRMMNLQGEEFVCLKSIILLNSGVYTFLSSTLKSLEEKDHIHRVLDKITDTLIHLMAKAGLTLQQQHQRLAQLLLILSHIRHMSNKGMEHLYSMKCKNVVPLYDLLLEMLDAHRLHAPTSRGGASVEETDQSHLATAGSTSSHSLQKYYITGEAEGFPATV

[2] = biological target: T2, Estrogen receptor (Rattus norvegicus) (UniProt P06211+Q62986); settings: at 1 mg/kg
Estrogen receptor beta [3] = biological target: T3, Estrogen receptor beta (Homo sapiens, UniProt Q92731)
[4] = biological target: T2, Estrogen receptor (Rattus norvegicus); settings: at 1 mg/kg; remark: listed apart in the source
Estrogen receptor [5] = biological target: T1, Estrogen receptor; assay: Potency in cellular transactivation assay utilizing HEK293 cells stably co-transfected with human estrogen receptor alpha and the alkaline phosphatase reporter gene.; assay type: functional, cell-based
Estrogen receptor beta [6] = biological target: T3, Estrogen receptor beta; assay: Potency in cellular transactivation assay utilizing HEK293 cells stably co-transfected with human estrogen receptor beta and the alkaline phosphatase reporter gene; assay type: functional, cell-based
Rattus norvegicus [7] = species on record: Rattus norvegicus; assay: (§1) Plasma clearance of the compound in female Sprague-Dawley rats; assay type: ADME, organism-based; settings: in vivo
Outline: (§2)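 Female Sprague–Dawley rats were dosed intravenously at 1 mpk (n = 2) and orally at 2 mpk (n = 3) for pharmacokinetic evaluation.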

Rattus norvegicus [8] = species on record: Rattus norvegicus; assay: (§3) Bioavailability in rat (Sprague-Dawley) (female); assay type: ADME, organism-based; settings: in vivo
Outline: as §2

Rattus norvegicus [9] = species on record: Rattus norvegicus; assay: (§4) Half life period in female Sprague-Dawley rats; assay type: ADME, organism-based; settings: in vivo
Outline: as §2

[10] = biological target: T2, Estrogen receptor (Rattus norvegicus); settings: at 1 mg/kg; remark: listed apart in the source
[11] = as §1; assay type: ADME, organism-based; settings: female, Sprague-Dawley, rat, plasma
Outline: as §2

[12] = as §3; assay type: ADME, organism-based; settings: female, Sprague-Dawley, in vivo
Outline: as §2

[13] = as §4; assay type: ADME, organism-based; settings: female, Sprague-Dawley, rat, in vivo
Outline: as §2

[14] = biological target: T2, Estrogen receptor (Rattus norvegicus); settings: at 1 mg/kg; remark: listed apart in the source
Estrogen receptor beta [15] = biological target: T3, Estrogen receptor beta; assay: Agonist effect in transcriptional activation in HEK293 cells expressing human estrogen receptor beta; NA= not active; assay type: functional, cell-based
Estrogen receptor [16] = biological target: T1, Estrogen receptor; assay: Agonist effect in transcriptional activation in HEK293 cells expressing human estrogen receptor alpha; NA= not active; assay type: functional, cell-based

T3 sequence (Q92731 whole entry): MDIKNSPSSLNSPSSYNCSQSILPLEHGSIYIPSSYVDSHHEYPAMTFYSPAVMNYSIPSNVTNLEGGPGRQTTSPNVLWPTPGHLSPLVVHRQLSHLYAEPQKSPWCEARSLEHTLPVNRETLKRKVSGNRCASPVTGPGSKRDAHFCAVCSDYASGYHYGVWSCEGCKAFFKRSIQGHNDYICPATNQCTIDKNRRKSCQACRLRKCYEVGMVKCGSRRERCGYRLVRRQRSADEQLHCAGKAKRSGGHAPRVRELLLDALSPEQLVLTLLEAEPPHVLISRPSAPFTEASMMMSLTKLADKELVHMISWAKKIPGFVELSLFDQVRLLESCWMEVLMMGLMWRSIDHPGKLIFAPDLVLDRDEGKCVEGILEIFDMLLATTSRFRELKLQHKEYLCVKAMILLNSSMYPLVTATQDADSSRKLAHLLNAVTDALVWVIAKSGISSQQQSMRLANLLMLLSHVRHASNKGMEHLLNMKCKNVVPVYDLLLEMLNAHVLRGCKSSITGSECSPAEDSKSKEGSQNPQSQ

Question: Which results are given for `Oc1ccc([C@@H]2Sc3c(O)cc(O)cc3O[C@@H]2c2ccc(OCCN3CCCCC3)cc2)cc1`?
Answer: IC50 (Estrogen receptor [1]): 25 nM; Antagonism [2]: 64%; IC50 (Estrogen receptor beta [3]): 788 nM; Estrogenic effect [4]: 7%

Question: What does the source list for `COc1ccc(C2Sc3cc(O)ccc3OC2c2ccc(OCCN3CCCCC3)cc2)cc1` (stereo unspecified)?
Answer: IC50 (Estrogen receptor [1]): 41.1 nM; IC50 (Estrogen receptor beta [3]): 792 nM; IC50 (Estrogen receptor [5]): 274 nM; IC50 (Estrogen receptor beta [6]): > 1000 nM

Question: Which results are given for `Oc1cccc([C@H]2Sc3cc(O)ccc3O[C@H]2c2ccc(OCCN3CCCCC3)cc2)c1`?
Answer: IC50 (Estrogen receptor [1]): 4.1 nM; Antagonism [2]: 78%; IC50 (Estrogen receptor beta [3]): 115 nM; Estrogenic effect [4]: 12%; IC50 (Estrogen receptor [5]): 5.4 nM; IC50 (Estrogen receptor beta [6]): 157 nM

Question: Which IC50 (Estrogen receptor [1]) does the source give for `Oc1ccc([C@@H]2Sc3c(Cl)cc(O)cc3O[C@@H]2c2ccc(OCCN3CCCCC3)cc2)cc1` here?
Answer: 0.51 nM

Question: And the Antagonism [2]?
Answer: 68%

Question: What about the IC50 (Estrogen receptor beta [3]) of the same compound?
Answer: 8 nM

Question: And the Estrogenic effect [4]?
Answer: 12%

Question: What about the IC50 (Estrogen receptor [5]) of the same compound?
Answer: 3.4 nM

Question: What about the IC50 (Estrogen receptor beta [6]) of the same compound?
Answer: 121 nM

Question: Which results are given for `Oc1ccc([C@@H]2Sc3cc(O)ccc3O[C@@H]2c2ccc(OCCN3CCCCC3)cc2)cc1` (stereo in doubt; 11)?
Answer: CL (Rattus norvegicus [7]): 5 mL/min/kg; F (Rattus norvegicus [8]): 31%; T1/2 (Rattus norvegicus [9]): 3.8 h

Question: With `Oc1ccc([C@H]2Sc3c(ccc(O)c3F)O[C@H]2c2ccc(OCCN3CCCCC3)cc2)cc1` as the compound, how does the Antagonism [10] read?
Answer: 100%

Question: What about the IC50 (Estrogen receptor [1]) of the same compound?
Answer: 1 nM

Question: What about the clearance [11] of the same compound?
Answer: 18 mL/min/kg

Question: And the IC50 (Estrogen receptor beta [3])?
Answer: 18 nM

Question: What about the bioavailability [12] of the same compound?
Answer: 37%

Question: What about the half-life [13] of the same compound?
Answer: 3.1 h

Question: What about the Estrogenic effect [14] of the same compound?
Answer: 1%

Question: Which results are given for `Oc1ccc([C@@H]2Sc3c(F)cc(O)cc3O[C@@H]2c2ccc(OCCN3CCCCC3)cc2)cc1`?
Answer: IC50 (Estrogen receptor [1]): 0.5 nM; clearance [11]: 41 mL/min/kg; Antagonism [2]: 89%; IC50 (Estrogen receptor beta [3]): 13 nM; Estrogenic effect [4]: -2%; IC50 (Estrogen receptor [5]): 6.1 nM; bioavailability [12]: 4.4%; half-life [13]: 5.9 h; IC50 (Estrogen receptor beta [6]): 516 nM

Question: With `CCc1c(O)ccc2c1O[C@H](c1ccc(OCCN3CCCCC3)cc1)[C@H](c1ccc(O)cc1)S2` as the compound, how does the IC50 (Estrogen receptor [1]) read?
Answer: 4.7 nM

Question: And the IC50 (Estrogen receptor beta [3])?
Answer: 25 nM

Question: With `Oc1ccc([C@H]2Sc3cc(O)ccc3O[C@H]2c2ccc(OCCN3CCCCC3)cc2)cc1` as the compound, how does the clearance [11] read?
Answer: 10 mL/min/kg

Question: What about the bioavailability [12] of the same compound?
Answer: 62%

Question: What about the half-life [13] of the same compound?
Answer: 3.4 h

Question: And the Estrogenic effect [14]?
Answer: 9%

Question: For `CC1CCCC(C)N1CCOc1ccc([C@@H]2Oc3ccc(O)cc3S[C@@H]2c2cccc(O)c2)cc1` (stereo partly specified), which IC50 (Estrogen receptor [1]) is on record?
Answer: 3.4 nM

Question: And the Antagonism [2]?
Answer: 43%

Question: What about the IC50 (Estrogen receptor beta [3]) of the same compound?
Answer: 350 nM

Question: And the Estrogenic effect [4]?
Answer: 30%

Question: What about the IC50 (Estrogen receptor beta [15]) of the same compound?
Answer: Not Active

Question: And the IC50 (Estrogen receptor [16])?
Answer: Not Active

Question: Which IC50 (Estrogen receptor [1]) does the source give for `Oc1cccc([C@H]2Sc3cc(O)ccc3O[C@H]2c2ccc(OCCN3CCOCC3)cc2)c1` here?
Answer: 3.8 nM

Question: What about the Antagonism [2] of the same compound?
Answer: 54%

Question: What about the IC50 (Estrogen receptor beta [3]) of the same compound?
Answer: 318 nM

Question: What about the Estrogenic effect [4] of the same compound?
Answer: 29%

Question: And the IC50 (Estrogen receptor [5])?
Answer: 4.7 nM

Question: What about the IC50 (Estrogen receptor beta [6]) of the same compound?
Answer: 65.3 nM

Question: With `Oc1ccc([C@@H]2Sc3cc(O)ccc3O[C@@H]2c2ccc(OCCN3CCCCC3)cc2)cc1` (stereo in doubt; 11L) as the compound, how does the Antagonism [10] read?
Answer: 16%

Question: And the Estrogenic effect [14]?
Answer: 1%

Question: Which results are given for `Oc1ccc([C@@H]2Sc3c(ccc(O)c3Cl)O[C@@H]2c2ccc(OCCN3CCCCC3)cc2)cc1`?
Answer: IC50 (Estrogen receptor [1]): 2.4 nM; Antagonism [2]: 67%; IC50 (Estrogen receptor beta [3]): 14 nM; Estrogenic effect [4]: 27%; IC50 (Estrogen receptor [5]): 1 nM; IC50 (Estrogen receptor beta [6]): 64 nM

Question: What does the source list for `Cc1cc2c(cc1O)O[C@H](c1ccc(OCCN3CCCCC3)cc1)[C@H](c1ccc(O)cc1)S2`?
Answer: IC50 (Estrogen receptor [1]): 34.9 nM; IC50 (Estrogen receptor beta [3]): 595 nM

Question: For `Oc1ccc2c(c1)S[C@@H](c1ccccc1O)[C@@H](c1ccc(OCCN3CCCCC3)cc1)O2`, which IC50 (Estrogen receptor [1]) is on record?
Answer: 1.3 nM

Question: And the IC50 (Estrogen receptor beta [3])?
Answer: 1.1 nM

Question: Which IC50 (Estrogen receptor [1]) does the source give for `Oc1cccc([C@H]2Sc3cc(O)ccc3O[C@H]2c2ccc(OCCN3CCCC3)cc2)c1` here?
Answer: 0.9 nM

Question: And the Antagonism [2]?
Answer: 77%

Question: What about the IC50 (Estrogen receptor beta [3]) of the same compound?
Answer: 37 nM

Question: And the Estrogenic effect [4]?
Answer: 22%

Question: And the IC50 (Estrogen receptor [5])?
Answer: 1.7 nM

Question: What about the IC50 (Estrogen receptor beta [6]) of the same compound?
Answer: 40.1 nM

Question: For `Cc1c(O)ccc2c1O[C@H](c1ccc(OCCN3CCCCC3)cc1)[C@H](c1ccc(O)cc1)S2`, which IC50 (Estrogen receptor [1]) is on record?
Answer: 1.2 nM

Question: And the Antagonism [2]?
Answer: 29%

Question: And the IC50 (Estrogen receptor beta [3])?
Answer: 54 nM

Question: And the Estrogenic effect [4]?
Answer: 27%

Question: And the IC50 (Estrogen receptor [5])?
Answer: 9.3 nM

Question: What about the IC50 (Estrogen receptor beta [6]) of the same compound?
Answer: 68.3 nM
